# Experimental data published in ChEMBL document CHEMBL1143851, “Antimicrobial susceptibilities of Peptostreptococcus anaerobius and the newly described Peptostreptococcus stomatis isolated from various human sources” (2007).
# How the values were obtained:
# [1] = system: Peptostreptococcus anaerobius; assay: Antibacterial activity against Peptostreptococcus anaerobius; format: functional
# Method in brief: (§1)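 Clinical isolates (1985–2005) revived from −70°C stocks and subcultured on brucella blood agar. Etest MICs: 48-h anaerobic growth on prereduced brucella and fastidious anaerobe agars (5% defibrinated sheep blood, hemin, vitamin K1) suspended in 0.9% NaCl to 1–2 McFarland, spread on fresh plates of both media; incubated anaerobically at 37°C for 48 h (72 h for slow growers).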
# [2] = system: Peptostreptococcus stomatis; assay: Antibacterial activity against Peptostreptococcus stomatis; format: functional; method in brief: as §1
MIC50 [1] [µg/mL],MIC90 [1] [µg/mL],MIC50 [2] [µg/mL],MIC90 [2] [µg/mL],SMILES
0.094,0.19,< 0.016,0.047,Cc1ncc([N+](=O)[O-])n1CCO [METRONIDAZOLE]
0.125,0.125,0.094,0.125,COc1c(N2C[C@@H]3CCCN[C@@H]3C2)c(F)cc2c(=O)c(C(=O)O)cn(C3CC3)c12 [MOXIFLOXACIN]
0.25,0.38,0.047,0.19,C[C@@H](O)[C@H]1C(=O)N2C(C(=O)O)=C(S[C@@H]3CN[C@H](C(=O)Nc4cccc(C(=O)O)c4)C3)[C@H](C)[C@H]12 [ERTAPENEM]
0.5,1,0.19,0.75,CC[C@H]1OC(=O)[C@H](C)[C@@H](O[C@H]2C[C@@](C)(OC)[C@@H](O)[C@H](C)O2)[C@H](C)[C@@H](O[C@@H]2O[C@H](C)C[C@H](N(C)C)[C@H]2O)[C@](C)(O)C[C@@H](C)CN(C)[C@H](C)[C@@H](O)[C@]1(C)O [AZITHROMYCIN]
0.19,0.75,< 0.016,0.016,CCC[C@@H]1C[C@@H](C(=O)N[C@@H]([C@H]2O[C@H](SC)[C@H](O)[C@@H](O)[C@H]2O)[C@H](C)Cl)N(C)C1 [CLINDAMYCIN]
0.38,0.75,0.064,0.38,CO[C@@]1(NC(=O)Cc2cccs2)C(=O)N2C(C(=O)O)=C(COC(N)=O)CS[C@@H]21 [CEFOXITIN]
0.125,0.38,< 0.016,0.094,CC1(C)S[C@@H]2[C@H](NC(=O)[C@H](N)c3ccc(O)cc3)C(=O)N2[C@H]1C(=O)O [AMOXICILLIN]
